# Measured values from ChEMBL document CHEMBL1148541, “Biological evaluation of 1-alkyl-3-phenylthioureas as orally active HDL-elevating agents” (Bioorg Med Chem Lett, 2006).
# Activity calls are given as the source filed them. No cut-off for these calls is given here.
# Assays:
# [1] = test system: Rattus norvegicus; assay: Increase of HDL level in cholesterol-fed male rats by ultracentrifugation method at 77 mg/kg/day relative to control; type: functional
# Method in brief: (§1)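 Compound given in the diet, ad libitum, to groups of six male Sprague–Dawley rats on a cholesterol diet for 8 days. Serum lipoproteins were separated by classical ultracentrifugation, and HDL cholesterol was quantitated by an enzymatic colorimetric method. Results are reported as % change relative to untreated controls, with significance at p < 0.05 versus controls.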
# [2] = test system: Rattus norvegicus; assay: Increase of HDL level in cholesterol-fed male rats by FPLC method at 77 mg/kg/day relative to control; type: functional
# Method in brief: (§2)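 Groups of six male Sprague–Dawley rats on a cholesterol diet received drug in the diet, ad libitum, for 8 days. Serum lipoproteins separated by FPLC, adapted for robotic automation, and cholesterol quantitated enzymatically by colorimetry. HDL given as % change versus untreated controls, with significance set at p < 0.05.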
# [3] = test system: Rattus norvegicus; assay: Increase of Apolipoprotein A-I level in cholesterol-fed male rats at 77 mg/kg/day relative to control; type: functional
# Method in brief: (§3)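 Drug mixed into diet, fed ad libitum for 8 days to groups of six male Sprague–Dawley rats on a cholesterol diet. Serum Apo A-I measured by SDS–polyacrylamide gel electrophoresis or by rat competition ELISA. Reported as % change versus untreated controls, with significance set at p < 0.05.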
# [4] = test system: Rattus norvegicus; assay: Weight gain in cholesterol-fed male rats at 77 mg/kg/day relative to control; type: functional
# Method in brief: (§4)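 Groups of six male Sprague–Dawley rats on a cholesterol diet received the compound in the diet, ad libitum, over 8 days. Body weight gain is reported as % change relative to untreated controls.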
# [5] = test system: Rattus norvegicus; assay: Triglyceride level in cholesterol-fed male rats at 77 mg/kg/day relative to control; type: functional
# Method in brief: (§5)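 Male Sprague–Dawley rats on a cholesterol diet, in groups of six, received the compound in the diet ad libitum for 8 days. Serum triglycerides are expressed as % change relative to untreated controls, with significance at p < 0.05 versus controls.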
# [6] = test system: Rattus norvegicus; assay: Increase of total cholesterol level in cholesterol-fed male rats at 77 mg/kg/day relative to control; type: functional
# Method in brief: (§6)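 Dietary (ad libitum) dosing of groups of six male Sprague–Dawley rats on a cholesterol diet for 8 days. Serum total cholesterol was quantitated enzymatically by a colorimetric method and expressed as % change relative to untreated controls, with significance at p < 0.05.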
# [7] = test system: Rattus norvegicus; assay: Increase of total cholesterol level in cholesterol-fed male rats at 79 mg/kg/day relative to control; type: functional; method in brief: as §6
# [8] = test system: Rattus norvegicus; assay: Increase of HDL level in cholesterol-fed male rats by ultracentrifugation method at 79 mg/kg/day relative to control; type: functional; method in brief: as §1
# [9] = test system: Rattus norvegicus; assay: Triglyceride level in cholesterol-fed male rats at 79 mg/kg/day relative to control; type: functional; method in brief: as §5
# [10] = test system: Rattus norvegicus; assay: Increase of Apolipoprotein A-I level in cholesterol-fed male rats at 79 mg/kg/day relative to control; type: functional; method in brief: as §3
# [11] = test system: Rattus norvegicus; assay: Increase of HDL level in cholesterol-fed male rats by FPLC method at 79 mg/kg/day relative to control; type: functional; method in brief: as §2
# [12] = test system: Rattus norvegicus; assay: Weight gain in cholesterol-fed male rats at 79 mg/kg/day relative to control; type: functional; method in brief: as §4
# [13] = test system: Rattus norvegicus; assay: Increase of HDL level in cholesterol-fed male rats by FPLC method at 55 mg/kg/day relative to control; type: functional; method in brief: as §2
# [14] = test system: Rattus norvegicus; assay: Weight gain in cholesterol-fed male rats at 55 mg/kg/day relative to control; type: functional; method in brief: as §4
# [15] = test system: Rattus norvegicus; assay: Triglyceride level in cholesterol-fed male rats at 55 mg/kg/day relative to control; type: functional; method in brief: as §5
# [16] = test system: Rattus norvegicus; assay: Increase of Apolipoprotein A-I level in cholesterol-fed male rats at 55 mg/kg/day relative to control; type: functional; method in brief: as §3
# [17] = test system: Rattus norvegicus; assay: Increase of total cholesterol level in cholesterol-fed male rats at 55 mg/kg/day relative to control; type: functional; method in brief: as §6
# [18] = test system: Rattus norvegicus; assay: Increase of HDL level in cholesterol-fed male rats by ultracentrifugation method at 55 mg/kg/day relative to control; type: functional
# Method in brief: (§7)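 Cholesterol-fed male Sprague–Dawley rats, six per group, given drug in the diet ad libitum for 8 days. Serum lipoproteins separated by classical ultracentrifugation and HDL cholesterol measured by an enzymatic colorimetric method. Expressed as % change versus untreated controls, with significance set at p < 0.05.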
# [19] = species: Rattus norvegicus; assay: Increase in liver enzyme Alkaline phosphatase; type: functional; design: concentration or dose not given beside the values
# [20] = test system: Rattus norvegicus; assay: Increase of Apolipoprotein A-I level in cholesterol-fed male rats at 63 mg/kg/day relative to control; type: functional; method in brief: as §3
# [21] = test system: Rattus norvegicus; assay: Increase of HDL level in cholesterol-fed male rats by ultracentrifugation method at 63 mg/kg/day relative to control; type: functional; method in brief: as §7
# [22] = test system: Rattus norvegicus; assay: Increase of HDL level in cholesterol-fed male rats by FPLC method at 63 mg/kg/day relative to control; type: functional; method in brief: as §2
# [23] = test system: Rattus norvegicus; assay: Weight gain in cholesterol-fed male rats at 63 mg/kg/day relative to control; type: functional; method in brief: as §4
# [24] = test system: Rattus norvegicus; assay: Increase of total cholesterol level in cholesterol-fed male rats at 63 mg/kg/day relative to control; type: functional; method in brief: as §6
# [25] = test system: Rattus norvegicus; assay: Triglyceride level in cholesterol-fed male rats at 63 mg/kg/day relative to control; type: functional; method in brief: as §5
# [26] = species: Rattus norvegicus; assay: Increase in liver enzyme Aspartate aminotransferase; type: functional; design: concentration or dose not given beside the values
# [27] = target: T1, Peroxisome proliferator-activated receptor alpha (Rattus norvegicus, UniProt P37230); assay: Activity against PPAR-alpha
# T1 sequence (P37230 whole entry): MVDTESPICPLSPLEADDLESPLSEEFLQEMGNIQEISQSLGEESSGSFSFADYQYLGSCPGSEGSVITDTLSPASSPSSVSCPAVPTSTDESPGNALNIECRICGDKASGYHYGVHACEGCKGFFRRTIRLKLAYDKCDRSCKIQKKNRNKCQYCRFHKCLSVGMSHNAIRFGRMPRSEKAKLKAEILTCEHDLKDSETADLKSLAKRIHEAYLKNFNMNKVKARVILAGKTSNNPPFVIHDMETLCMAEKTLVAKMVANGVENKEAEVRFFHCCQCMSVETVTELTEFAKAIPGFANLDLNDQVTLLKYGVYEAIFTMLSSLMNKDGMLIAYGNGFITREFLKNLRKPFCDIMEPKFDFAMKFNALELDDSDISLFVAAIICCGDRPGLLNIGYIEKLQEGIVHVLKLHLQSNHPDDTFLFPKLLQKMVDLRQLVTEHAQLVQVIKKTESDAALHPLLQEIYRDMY
# [28] = test system: Rattus norvegicus; assay: Increase of Apolipoprotein A-I level in cholesterol-fed male rats at 62 mg/kg/day relative to control; type: functional; method in brief: as §3
# [29] = test system: Rattus norvegicus; assay: Increase of HDL level in cholesterol-fed male rats by FPLC method at 62 mg/kg/day relative to control; type: functional; method in brief: as §2
# [30] = test system: Rattus norvegicus; assay: Weight gain in cholesterol-fed male rats at 62 mg/kg/day relative to control; type: functional; method in brief: as §4
# [31] = target: T2, Peroxisome proliferator-activated receptor delta (Homo sapiens, UniProt Q03181); assay: Activity against PPAR-delta
# T2 sequence (Q03181 whole entry): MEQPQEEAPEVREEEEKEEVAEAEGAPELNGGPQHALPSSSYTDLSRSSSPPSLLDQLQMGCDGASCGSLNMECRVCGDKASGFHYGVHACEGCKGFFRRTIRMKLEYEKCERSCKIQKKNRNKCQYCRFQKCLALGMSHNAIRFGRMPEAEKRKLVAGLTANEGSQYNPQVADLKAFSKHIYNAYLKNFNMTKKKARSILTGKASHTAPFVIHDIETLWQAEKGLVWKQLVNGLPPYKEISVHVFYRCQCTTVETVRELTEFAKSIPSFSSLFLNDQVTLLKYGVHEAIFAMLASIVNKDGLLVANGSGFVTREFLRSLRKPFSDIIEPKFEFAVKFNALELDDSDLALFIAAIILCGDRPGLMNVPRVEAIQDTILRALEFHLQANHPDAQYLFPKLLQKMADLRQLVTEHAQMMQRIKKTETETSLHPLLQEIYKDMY
# [32] = test system: Rattus norvegicus; assay: Increase of HDL level in cholesterol-fed male rats by ultracentrifugation method at 62 mg/kg/day relative to control; type: functional; method in brief: as §7
# [33] = test system: Rattus norvegicus; assay: Triglyceride level in cholesterol-fed male rats at 62 mg/kg/day relative to control; type: functional; method in brief: as §5
# [34] = test system: Rattus norvegicus; assay: Increase of total cholesterol level in cholesterol-fed male rats at 62 mg/kg/day relative to control; type: functional; method in brief: as §6
# [35] = test system: Rattus norvegicus; assay: Increase of HDL level in cholesterol-fed male rats by FPLC method at 50 mg/kg/day relative to control; type: functional; method in brief: as §2
# [36] = test system: Rattus norvegicus; assay: Triglyceride level in cholesterol-fed male rats at 50 mg/kg/day relative to control; type: functional; method in brief: as §5
# [37] = test system: Hamster; assay: Increase of HDL cholesterol in normal-fed hamster at 45 mg/kg/day; type: functional, organism-based; settings: Cricetinae
# [38] = test system: Rattus norvegicus; assay: Weight gain in cholesterol-fed male rats at 50 mg/kg/day relative to control; type: functional; method in brief: as §4
# [39] = test system: Hamster; assay: Increase of HDL cholesterol in chow-fed hamster at 45 mg/kg/day; type: functional, organism-based; settings: Cricetulus griseus
# [40] = test system: Rattus norvegicus; assay: Increase of total cholesterol level in cholesterol-fed male rats at 50 mg/kg/day relative to control; type: functional; method in brief: as §6
# [41] = test system: Rattus norvegicus; assay: Increase of HDL level in cholesterol-fed male rats by ultracentrifugation method at 50 mg/kg/day relative to control; type: functional; method in brief: as §7
# [42] = test system: Rattus norvegicus; assay: Increase of HDL cholesterol in normal-fed rat at 50 mg/kg/day; type: functional
# [43] = test system: Canis familiaris; assay: Increase of HDL cholesterol in normal-fed dog at 250 mg/kg/day; type: functional, organism-based; settings: Canis lupus familiaris
# [44] = test system: Rattus norvegicus; assay: Increase of Apo A-I level in cholesterol-fed male rats at 50 mg/kg/day relative to control; type: functional; method in brief: as §3
# [45] = test system: Rattus norvegicus; assay: Increase of HDL level in cholesterol-fed male rats by FPLC method at 57 mg/kg/day relative to control; type: functional; method in brief: as §2
# [46] = test system: Rattus norvegicus; assay: Increase of total cholesterol level in cholesterol-fed male rats at 57 mg/kg/day relative to control; type: functional; method in brief: as §6
# [47] = test system: Rattus norvegicus; assay: Weight gain in cholesterol-fed male rats at 57 mg/kg/day relative to control; type: functional; method in brief: as §4
# [48] = test system: Rattus norvegicus; assay: Increase of HDL level in cholesterol-fed male rats by ultracentrifugation method at 57 mg/kg/day relative to control; type: functional; method in brief: as §7
# [49] = test system: Rattus norvegicus; assay: Increase of Apolipoprotein A-I level in cholesterol-fed male rats at 57 mg/kg/day relative to control; type: functional; method in brief: as §3
# [50] = test system: Rattus norvegicus; assay: Triglyceride level in cholesterol-fed male rats at 57 mg/kg/day relative to control; type: functional; method in brief: as §5
smiles,measurement,setting,value
Cc1ccc(Cl)cc1/N=C(\S)NCc1ccccc1,Activity,[1],135%
same,Activity,[2],136%
same,Activity,[3],27%
same,Activity,[4],41%
same,Activity,[5],-21%
same,Activity,[6],97%
CCC/N=C(\S)Nc1cc(OC)ccc1OC,Activity,[7],60%
same,Activity,[8],108%
same,Activity,[9],-23%
same,Activity,[10],19%
same,Activity,[11],97%
same,Activity,[12],14%
Cc1ccc(Cl)cc1/N=C(\S)NCCO,Activity,[13],241%
same,Activity,[14],-104%
same,Activity,[15],-53%
same,Activity,[16],48%
same,Activity,[17],39%
same,Activity,[18],75%
CCC/N=C(\S)Nc1cc(Br)ccc1C,Activity,[19],44%
same,Activity,[20],46%
same,Activity,[21],142%
same,Activity,[22],306%
same,Activity,[23],-29%
same,Activity,[24],47%
same,Activity,[25],-53%
CC[C@H]1CCCCN1/C(S)=N/c1cc(Cl)ccc1C,Activity,[19],129%
same,Activity,[26],85%
same,EC50,[27],> 100 µM
same,Activity,[28],39%
same,Activity,[29],404%
same,Activity,[30],-88%
same,EC50,[31],> 100 µM
same,Activity,[32],124%
same,Activity,[33],-56%
same,Activity,[34],126%
Cc1ccc(C)c(OCCCC(C)(C)C(=O)O)c1 [GEMFIBROZIL],Activity,[35],139%
same,Activity,[36],-29%
same,Activity,[37],inactive
same,Activity,[38],2%
same,Activity,[39],inactive
same,Activity,[40],-23%
same,Activity,[41],104%
same,Activity,[42],25%
same,Activity,[43],inactive
same,Activity,[44],54%
CCC/N=C(\S)Nc1cc(F)ccc1C,Activity,[45],312%
same,Activity,[46],54%
same,Activity,[47],-77%
same,Activity,[48],152%
same,Activity,[49],18%
same,Activity,[50],-58%
